Screens (PubChem)
Only some compounds are listed: those with a hit (about 2.5% of all), similar ones and a draw of the others.
m5-HT2A agonist = mouse Htr2a agonists via beta-arrestin recruitment, primary screen, cell-based, luminescence | CHO-K1 mHTR2A beta-arrestin complementation; percent of 30 µM serotonin response | activation, % at 7.6 µM | hit rate 0.66% among 360,000 | AID 624169, 2012;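 active means activation above a run cutoff, the mean activation of all tested compounds plus 3 SD, cut at about 14% in these data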
Target sequence (P35363 whole entry, looked up): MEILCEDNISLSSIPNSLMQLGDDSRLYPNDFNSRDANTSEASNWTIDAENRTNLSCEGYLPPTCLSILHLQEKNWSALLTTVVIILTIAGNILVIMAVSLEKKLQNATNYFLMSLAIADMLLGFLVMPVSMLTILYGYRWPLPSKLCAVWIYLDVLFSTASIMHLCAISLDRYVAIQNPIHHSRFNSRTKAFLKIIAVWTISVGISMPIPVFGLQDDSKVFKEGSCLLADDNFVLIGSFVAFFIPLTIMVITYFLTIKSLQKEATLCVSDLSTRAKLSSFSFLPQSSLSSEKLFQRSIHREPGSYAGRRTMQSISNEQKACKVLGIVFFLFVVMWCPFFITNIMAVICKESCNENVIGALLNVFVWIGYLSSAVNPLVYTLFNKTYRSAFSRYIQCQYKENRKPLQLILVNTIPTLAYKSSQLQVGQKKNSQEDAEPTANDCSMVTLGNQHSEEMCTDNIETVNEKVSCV
VIM-2 inhibitor = VIM-2 metallo-beta-lactamase inhibitors, primary screen, biochemical, epi-absorbance readout, Pseudomonas aeruginosa enzyme; AID 1527, 2009; purified VIM-2, nitrocefin hydrolysis, epi-absorbance fluorescence; inhibition, % at 5.6 µM; hit rate 0.89% among 290,000;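 active means inhibition above the mean of all tested compounds plus 3 SD, cutoff set per screening run, cut at about 7.5% in these data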;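 further: red hydrolysis product quenches plate fluorescence so inhibitors raise well fluorescence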
IMP-1 inhibitor = IMP-1 metallo-beta-lactamase inhibitors, primary screen, biochemical, epi-absorbance readout, Pseudomonas aeruginosa enzyme; inhibition, % at 5.6 µM; hit rate 0.45% among 290,000; metallo-beta-lactamase IMP-1 (Pseudomonas aeruginosa); purified IMP-1, nitrocefin hydrolysis, epi-absorbance fluorescence;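 active means inhibition above the mean plus 3 SD of all compounds in the same screening run, cut at about 4.5% in these data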
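system = purified recombinant IMP-1 beta-lactamase | amount = 0.2 nM IMP-1, as dispensed | medium = HEPES buffer pH 7.1 with ZnSO4 and Brij 35 | times = 25 °C, 15 min preincubation, 25 min reaction | detection = plate fluorescence quenching by hydrolysis product, ex 480/em 530 nm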
dFosB act-1 = activators of delta FosB homodimer, primary screen, biochemical, fluorescence polarization, TAMRA-CDK5 oligo, single point | purified delta FosB; percent of positive-control signal above neutral wells | AID 493131, 2011 | hit rate 0.99% among 340,000 | activation, % at 25 µM;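 active means mean activation above about 17%, with every replicate also reaching it, limit read from the data, passing the limit was not always enough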
dFosB act-2 = activators of mouse delta FosB DNA binding, confirmation, biochemical, fluorescence polarization, TAMRA-CDK5 oligo, cherry-picked samples; shares compounds with dFosB act-1; purified delta FosB; normalised: neutral wells 0, positive control 100; activation, % at 24.9 µM; 2,400 tested, under 10 active; AID 588690, 2011;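 active means highest replicate activation at or above 34% and every replicate reaching that threshold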;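 further: higher polarization means more probe DNA bound by delta FosB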
A number is an active result.

Screening O=C(c1ccc(NC(=S)NCc2ccc(Cl)cc2)cc1)N1CCCCC1 returned m5-HT2A agonist inactive, VIM-2 inhibitor inactive, IMP-1 inhibitor inactive, dFosB act-1 30.3 and dFosB act-2 inactive.
`CC(=O)N1CCN(c2ccc(Nc3nc(C)nc4c3oc3ccccc34)cc2)CC1` gave m5-HT2A agonist inactive and dFosB act-1 inactive.
Screening Cc1ccccc1OCc1nc(-c2ccc(NC(=O)c3ccc4c(c3)OCO4)cc2)no1 returned m5-HT2A agonist inactive, VIM-2 inhibitor inactive, IMP-1 inhibitor inactive, dFosB act-1 19 and dFosB act-2 inactive.
Cc1ccccc1Nc1nc(N)c2ccccc2n1 was read as m5-HT2A agonist inactive, VIM-2 inhibitor inactive, IMP-1 inhibitor inactive and dFosB act-1 inactive.
OCCNc1nc(-c2ccccc2)nc2ccccc12 was read as m5-HT2A agonist inactive, VIM-2 inhibitor inactive, IMP-1 inhibitor inactive and dFosB act-1 inactive.
CCOC(=O)CSc1nc2c(sc(=S)n2-c2ccc(OCC)cc2)c(=O)[nH]1 was read as m5-HT2A agonist inactive, VIM-2 inhibitor inactive, IMP-1 inhibitor inactive and dFosB act-1 inactive.
`C/C(=N\NC(=O)CNC(=O)c1ccccc1F)c1ccco1` gave m5-HT2A agonist inactive, VIM-2 inhibitor inactive, IMP-1 inhibitor inactive and dFosB act-1 inactive.
CSc1ccc(CNc2nc3ccccc3n3cnnc23)cc1 was read as m5-HT2A agonist inactive, VIM-2 inhibitor inactive, IMP-1 inhibitor inactive, dFosB act-1 26 and dFosB act-2 inactive.
COc1ccc(C(=O)NCCNc2nc3cc(C)c(C)cc3cc2C)cc1 was read as m5-HT2A agonist inactive, VIM-2 inhibitor inactive, IMP-1 inhibitor inactive, dFosB act-1 25 and dFosB act-2 inactive.
`Nc1ccc(S(=O)(=O)NCC(=O)OCCOc2ccccc2)cc1[N+](=O)[O-]` gave m5-HT2A agonist inactive and dFosB act-1 inactive.
COc1ccc([C@H]2C[C@H](n3cc(COC(=O)c4ccccc4)nn3)[C@@H](O)CN2CC2CCCCC2)cc1 was read as m5-HT2A agonist inactive.
`Cc1cc2nc(-c3ccc(SCC(=O)Nc4ccc5c(c4)OCCO5)nc3)[nH]c2cc1C` gave m5-HT2A agonist inactive, VIM-2 inhibitor inactive, IMP-1 inhibitor inactive, dFosB act-1 32 and dFosB act-2 inactive.
`CCOc1ccc(-n2nnc3c(=O)n(CC(=O)NCc4ccco4)cnc32)cc1` gave m5-HT2A agonist inactive, VIM-2 inhibitor inactive, IMP-1 inhibitor inactive, dFosB act-1 22 and dFosB act-2 inactive.
Screening O=C(CCC(=O)NNC(=O)COc1ccc(Br)cc1Br)NCc1ccccc1 returned m5-HT2A agonist inactive, VIM-2 inhibitor inactive, IMP-1 inhibitor inactive, dFosB act-1 34 and dFosB act-2 inactive.
CCc1ccc(OCC(=O)OC(C)C(=O)Nc2ccc(Cl)cn2)cc1 (stereo not drawn) was read as m5-HT2A agonist inactive and dFosB act-1 inactive.
Screening O=C(c1cc(-c2cccc(Cl)c2)on1)N1CCN(c2ccc(F)cc2)CC1 returned m5-HT2A agonist inactive, VIM-2 inhibitor inactive, IMP-1 inhibitor inactive, dFosB act-1 21 and dFosB act-2 inactive.
For CCOc1ccccc1NC(=O)c1oc2ccccc2c1NC(=O)C1CC1 the results were m5-HT2A agonist inactive, VIM-2 inhibitor inactive, IMP-1 inhibitor inactive and dFosB act-1 inactive.
For COc1ccc2cc3cc(C(=O)NCc4ccc5c(c4)OCO5)oc3nc2c1 the results were m5-HT2A agonist inactive, VIM-2 inhibitor inactive, IMP-1 inhibitor inactive, dFosB act-1 17 and dFosB act-2 inactive.
O=C(Nc1ccncc1)c1ccc2c(c1)C(=O)N(C1CCCCC1)C2=O was read as m5-HT2A agonist inactive, VIM-2 inhibitor inactive, IMP-1 inhibitor inactive, dFosB act-1 26 and dFosB act-2 inactive.
Screening N#Cc1cccc(C(=O)C(=O)N2CCCN(Cc3ccc(F)cc3)CC2)c1 returned m5-HT2A agonist inactive.
Screening O=C(Cc1cccc([N+](=O)[O-])c1)Nc1ccc(C(=O)N2CCCCC2)cc1 returned m5-HT2A agonist inactive and dFosB act-1 inactive.
Screening O=C(NNC(=O)c1cccc(S(=O)(=O)N2CCN(c3ccccc3)CC2)c1)c1ccc(Cl)cc1 returned m5-HT2A agonist inactive, VIM-2 inhibitor inactive, IMP-1 inhibitor inactive, dFosB act-1 57.6 and dFosB act-2 inactive.
Cn1cnc2c(=O)[nH]cc([N+](=O)[O-])c21 was read as m5-HT2A agonist inactive, VIM-2 inhibitor inactive, IMP-1 inhibitor inactive and dFosB act-1 inactive.
Screening CCN(CC)C(=O)c1cc2c(=O)n3cccc(C)c3nc2n1C returned m5-HT2A agonist inactive, VIM-2 inhibitor inactive, IMP-1 inhibitor inactive and dFosB act-1 inactive.
Screening O=C(NC(c1ccc(Cl)cc1)c1cnccn1)C1CCN(CCCOc2ccccc2)CC1 (stereo not drawn) returned m5-HT2A agonist inactive.
For O=C(CSCC(=O)Nc1cccc2ccccc12)Nc1cccc2ccccc12 the results were m5-HT2A agonist inactive, VIM-2 inhibitor inactive, IMP-1 inhibitor inactive, dFosB act-1 49 and dFosB act-2 inactive.
Screening Cc1ccc(NC(=O)CSc2nncn2-c2ccccn2)cc1Cl returned m5-HT2A agonist inactive, VIM-2 inhibitor inactive, IMP-1 inhibitor inactive, dFosB act-1 26 and dFosB act-2 inactive.
For Cc1ccc2nc(NC(=O)c3ccc(Cl)s3)sc2c1 the results were m5-HT2A agonist inactive, VIM-2 inhibitor inactive, IMP-1 inhibitor inactive, dFosB act-1 25.9 and dFosB act-2 inactive.
`O=C(N/N=C\c1ccc(CNS(=O)(=O)c2ccc(Cl)cc2)o1)C(=O)Nc1ccc(Oc2ccccc2)cc1` gave m5-HT2A agonist inactive, VIM-2 inhibitor inactive, IMP-1 inhibitor inactive and dFosB act-1 inactive.
For CCN(CC(=O)Nc1ccc(OC)cc1)C(=O)c1cc(S(=O)(=O)N(C)C)ccc1N1CCCC1 the results were m5-HT2A agonist inactive and dFosB act-1 inactive.
O=C(Nc1ccc(Br)cc1)c1cc(-c2ccc3c(c2)OCO3)on1 was read as m5-HT2A agonist inactive, VIM-2 inhibitor inactive, IMP-1 inhibitor inactive, dFosB act-1 25 and dFosB act-2 inactive.
Screening NC(=O)c1cc(-c2ccccc2)nc2ccc(Br)cc12 returned m5-HT2A agonist inactive, VIM-2 inhibitor inactive, IMP-1 inhibitor inactive, dFosB act-1 23 and dFosB act-2 inactive.
COc1ccc(Cl)cc1NC(=O)CN(C)CC(=O)Nc1c(C)n(C)n(-c2ccccc2)c1=O was read as m5-HT2A agonist inactive and dFosB act-1 inactive.
